Our source for the Activity values is ChEMBL document CHEMBL4396889, “From Inhibition to Degradation: Targeting the Antiapoptotic Protein Myeloid Cell Leukemia 1 (MCL1)” (J Med Chem, 2019).

What all share (format): cell-based
Test [1] has as its target T1, Protein cereblon/Induced myeloid leukemia cell differentiation protein Mcl-1 (Homo sapiens) (UniProt Q07820+Q96SW2). The test is described as follows: Protac activity at Cereblon/MCL1 long isoform in wild type human OPM2 cells at 500 nM after 48 hrs by immunoblot analysis relative to control. The procedure, abridged:
(§1)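 OPM2 multiple myeloma cells, wild type or CRBN-knockout, were treated for 48 h with degrader or DMSO vehicle. MCL1 long and short isoforms were detected by immunoblot and levels compared with DMSO controls.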

Test [2] deals with T2, Induced myeloid leukemia cell differentiation protein Mcl-1 (Homo sapiens, UniProt Q07820). Nature of the test: Induction of MCL1 long isoform degradation in CRBN-/- human OPM2 cells assessed as protein abundance at 250 nM after 48 hrs by immunoblot analysis relative to control. In short, it runs like this: as §1
In general terms: In western blotting, separated proteins are transferred to a membrane and probed.

Test [3] addresses T1, Protein cereblon/Induced myeloid leukemia cell differentiation protein Mcl-1 (Homo sapiens). Nature of the test: Protac activity at Cereblon/MCL1 short isoform in human MM1S cells assessed as MCL1 short isoform level at 300 nM pre-incubated for 72 hrs followed by cycloheximide addition and measured after 120 mins by immunoblot analysis (reference value: 80%). The procedure, abridged:
(§2)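 Cycloheximide chase: cells were treated for 72 h with DMSO or degrader, with cycloheximide added for the final 30, 60 or 120 min. OPM2 and MM1.S cells were used, and wild-type OPM2 was compared with OPM2 CRBN-/- at 60 and 120 min. MCL1 was detected by immunoblot.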

Test [4] has the same target. Nature of the test: Protac activity at Cereblon/MCL1 short isoform in wild type human OPM2 cells assessed as MCL1 short isoform level at 300 nM pre-incubated for 72 hrs followed by cycloheximide addition and measured after 120 mins by immunoblot analysis (reference value: 14%). In short, it runs like this: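 OPM2 wild-type and OPM2 CRBN-/- cells were treated for 72 h with compound or DMSO, with cycloheximide present for the final 60 or 120 min. MCL1 was detected by immunoblot.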

Test [5] addresses T2, Induced myeloid leukemia cell differentiation protein Mcl-1. The test is described as follows: Induction of MCL1 long isoform degradation in CRBN-/- human OPM2 cells assessed as protein abundance at 300 nM pre-incubated for 72 hrs followed by cycloheximide addition and measured after 120 mins by immunoblot analysis (reference value: 37%). In short, it runs like this: as §2

T1 sequence (Q07820 whole entry, looked up, canonical isoform): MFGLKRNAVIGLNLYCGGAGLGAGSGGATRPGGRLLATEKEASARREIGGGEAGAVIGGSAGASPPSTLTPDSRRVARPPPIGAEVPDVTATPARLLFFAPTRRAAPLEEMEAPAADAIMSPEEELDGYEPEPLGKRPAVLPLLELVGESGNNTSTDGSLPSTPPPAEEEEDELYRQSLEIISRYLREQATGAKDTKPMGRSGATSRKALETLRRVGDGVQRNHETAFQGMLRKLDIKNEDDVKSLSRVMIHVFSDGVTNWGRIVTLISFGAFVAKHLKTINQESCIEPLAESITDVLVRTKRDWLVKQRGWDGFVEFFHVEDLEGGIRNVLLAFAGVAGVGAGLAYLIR
T1 sequence (Q96SW2 whole entry, looked up, canonical isoform): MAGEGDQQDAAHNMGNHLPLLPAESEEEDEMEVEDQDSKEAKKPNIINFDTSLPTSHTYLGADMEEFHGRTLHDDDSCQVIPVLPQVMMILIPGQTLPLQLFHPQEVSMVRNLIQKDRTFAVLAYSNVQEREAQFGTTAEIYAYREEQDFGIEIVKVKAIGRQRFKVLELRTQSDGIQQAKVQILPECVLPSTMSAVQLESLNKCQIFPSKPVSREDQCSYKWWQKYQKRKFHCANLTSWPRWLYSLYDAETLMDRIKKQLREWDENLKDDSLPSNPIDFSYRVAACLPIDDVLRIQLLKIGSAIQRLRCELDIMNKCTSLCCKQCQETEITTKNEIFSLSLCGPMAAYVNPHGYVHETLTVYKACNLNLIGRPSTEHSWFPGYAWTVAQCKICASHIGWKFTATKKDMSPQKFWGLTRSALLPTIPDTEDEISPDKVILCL
T2 sequence (Q07820 whole entry, canonical isoform): as the sequence (Q07820 whole entry, looked up, canonical isoform) above

As for `Cc1nn(C)c(COc2ccc(N3CCN(S(=O)(=O)N(C)C)CC3)cc2)c1-c1cccc2c(CCCOc3cccc4ccccc34)c(C(=O)O)n(CCN3CCN(C(=O)COc4cccc5c4C(=O)N(C4CCC(=O)NC4=O)C5=O)CC3)c12` (stereo not given), the Activity in test [1] is 50%; in test [2], 85%; in test [3], 34%; in test [4], 2%; in test [5], 39%.
